# Results gathered from unrelated publications.
# Compare with care: the assays were run in different laboratories.
# Target: Calcium/calmodulin-dependent protein kinase kinase 1 (CAMKK1, Homo sapiens, UniProt Q8N5S9)
Structure (SMILES),assay,conditions,measurement,value
COc1cc(Cl)c(C(=O)N[C@@H](CN[C@H]2CC[C@@H](N)CC2)Cc2ccc(C#N)cc2)cc1-c1ccc(CN[C@H](C)c2ccc(C)cc2)o1,"enzyme activity, inhibitor",1 µM,remaining activity,100%
Cn1c2c(Cl)c(Cl)ccc2c2cc(N)[nH]c(=O)c21,"thermal stability, DSF",10 µM,ΔTm,0.7 °C
Cc1nc(N2CC[C@@H](O)C2)ncc1-c1cc(C(F)(F)F)cc2[nH]ncc12,"binding, competition with immobilised ligand",1 µM,remaining binding,100%
Cn1c2c(c3ccc(Cl)c(Cl)c31)C(C#N)C1(CCN(C(=O)OC(C)(C)C)CC1)NC2=O (racemic),"thermal stability, DSF",10 µM,ΔTm,-0.1 °C
CCCOc1ccc([C@H]2[C@H](C(=O)O)[C@@H](c3ccc4c(c3)OCO4)CN2CC(=O)Nc2c(CC)cccc2CC)cc1,"cell-free assay, competition with immobilised ligand",1 µM,remaining binding,86%
CN1CC(Oc2cnc(C#N)cc2-c2ccn3nc(NC(=O)C4CC4)cc3c2)C1,"enzyme activity, inhibitor",1 µM,inhibition,3%
Nc1nc(Nc2ccc(S(N)(=O)=O)cc2)nn1C(=O)c1c(F)cccc1F,cell-free assay,0.5 µM,remaining signal,86.4%
CCCCNc1ncc2c(-c3ccc(F)cc3)nn(C[C@H]3CC[C@H](N)CC3)c2n1,"target engagement in cells, inhibitor, chemoproteomics",20 mM,inhibition,20.6%
N#CCCc1ccc2c(c1)-c1[nH]c3ccc([N+](=O)[O-])cc3c1CC(=O)N2,cell-free assay,0.5 µM,remaining signal,86.7%
CC1=C(C#N)C(c2ccc3c(c2)c(NC(=O)c2ccccc2C)nn3C)C(C#N)=C(C)N1,"cell-free assay, competition with immobilised ligand",1 µM,remaining binding,100%
Cc1sc(C(=O)NC2COC2)cc1-n1cc(NC(=O)Nc2c(F)cccc2Cl)cn1,"enzyme activity, inhibitor",10 µM,remaining activity,121%
Oc1ccc(-c2nc(-c3ccncc3)c(-c3ccc(F)cc3)[nH]2)cc1,cell-free assay,0.5 µM,remaining signal,123%
Cc1ccc(C(=O)NCc2ccsc2)cc1C#Cc1cn(C(C)C)c2ncnc(N)c12,"enzyme activity, inhibitor",1 µM,activity vs control,84%
COc1ccc2c(c1)O[C@H](c1ccc(OC)c(OC)c1)C[C@@H]2NC(=O)C1(c2ccc3c(c2)OC(F)(F)O3)CC1,"cell-free assay, competition with immobilised ligand",1 µM,remaining binding,100%
Cn1c2c(Cl)c(Cl)ccc2c2cn[nH]c(=O)c21,"thermal stability, DSF",10 µM,ΔTm,0.5 °C
Cc1ccc(C(=O)Nc2ccc(CN3CCN(C)CC3)c(C(F)(F)F)c2)cc1C#Cc1cnc2cccnn12,"enzyme activity, inhibitor",23.5 nM,remaining activity,85%
Nc1ncnc2occ(-c3ccc(NC(=O)Nc4cc(C(F)(F)F)ccc4F)cc3)c12,"cell-free assay, inhibitor",20 µM,remaining signal,28%
NS(=O)(=O)c1cc(NC(=O)Cc2ccccc2)ccc1Oc1cccc(Cl)c1,"cell-free assay, competition with immobilised ligand",1 µM,remaining binding,100%
CN(c1ncccc1CNc1nc(Nc2ccc3c(c2)CC(=O)N3)ncc1C(F)(F)F)S(C)(=O)=O,"enzyme activity, inhibitor",1 µM,inhibition,46%
